High-throughput results deposited in PubChem by The Scripps Research Institute Molecular Screening Center.
HTRA1 inh: HTRA1 (human) protease inhibition | 340,000 tested, 0.5% active | recombinant HTRA1, FP-rhodamine activity-based probe, fluorescence polarization | inhibition, % at 5.96 µM | Q92743; in the data active = inhibition above about 36%;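 note: 0% = enzyme with DMSO and 100% = wells lacking enzyme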
TCR CD3 inh: human TCR-CD3 binding inhibition; AID 651800; 360,000 tested, 0.37% active; TAMRA-labeled TCR probe fluorescence, biochemical; inhibition, % at 9.4 µM; in the data active = inhibition above about 19%;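 note: recombinant mutant TCR 2C K166C tagged with TAMRA read by polarization; 0% = receptor in buffer alone and 100% = receptor with positive control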
mABHD4 FP: inhibits mouse alpha/beta hydrolase domain 4 | Q8VD66 | purified mABHD4, FP-Rh probe fluorescence polarization | AID 720543 | 370,000 tested, 0.54% active | inhibition, % at 8.92 µM;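 active = inhibition exceeding the mean over every tested compound plus 3 SD, cut at about 30% in these data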;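 note: 0% = plate median of compound wells and 100% = S159A mutant with DMSO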
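Test system: mABHD4 protein; Read-out basis: % inhibition; Incubation: 45 min + 60 min at 25 °C; Repeats: single replicate; Technique: fluorescence polarization with parallel and perpendicular emission, 525/598 nm; Compound: 8.92 µM, single dose; Benchmarks: full inhibition S159A mutant plus DMSO, zero as sample-well median.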
PRMT1 FP inh: blocks human protein arginine methyltransferase 1 | Q99873 | recombinant PRMT1, activity-based probe fluorescence polarization | inhibition, % at 2.79 µM | 370,000 tested, 1.3% active;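 active = inhibition above about 21% made by adding two undisclosed values, limit read from the data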
SIAE inh: inhibitors of human sialic acid acetylesterase SIAE; Q9HAT2; SIAE FP-Rh probe binding, fluorescence polarization; inhibition, % at 9.66 µM; 370,000 tested, 0.69% active; AID 1053197;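 active = inhibition above a cutoff: mean of compounds within the control limits plus 3 SD of those, cut at about 17% in these data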;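 note: 0% = plate median of compound wells and 100% = probe without SIAE protein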
Target sequence (Q9HAT2 whole entry, looked up): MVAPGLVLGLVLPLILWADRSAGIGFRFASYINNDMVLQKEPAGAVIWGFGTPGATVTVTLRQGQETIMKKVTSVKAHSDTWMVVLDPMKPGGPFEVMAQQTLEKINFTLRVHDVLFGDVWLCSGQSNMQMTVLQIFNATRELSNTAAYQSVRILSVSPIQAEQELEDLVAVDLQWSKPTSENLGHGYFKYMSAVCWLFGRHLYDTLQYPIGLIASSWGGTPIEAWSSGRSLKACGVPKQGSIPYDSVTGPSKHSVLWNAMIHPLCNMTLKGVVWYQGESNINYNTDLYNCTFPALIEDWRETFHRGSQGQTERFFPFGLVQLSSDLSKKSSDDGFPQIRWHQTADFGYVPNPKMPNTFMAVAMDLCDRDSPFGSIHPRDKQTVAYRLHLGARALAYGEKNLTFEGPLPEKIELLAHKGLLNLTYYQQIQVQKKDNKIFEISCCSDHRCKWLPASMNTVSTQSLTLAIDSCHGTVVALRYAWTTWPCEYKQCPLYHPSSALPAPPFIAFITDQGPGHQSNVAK
ABHD4 confirm: confirmation of mouse ABHD4 inhibitors; shares compounds with mABHD4 FP; purified mABHD4, FP-Rh probe fluorescence polarization; inhibition, % at 8.92 µM; 1,800 tested, 55% active;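 active = mean inhibition across replicates above the hit cutoff set in the primary screen, cut at about 30% in these data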;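 note: 0% = wild-type ABHD4 with DMSO and 100% = catalytically dead S159A mutant with DMSO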
* = called active by the depositor; . = no result shown; ! = not active in a repeat. The list is not random: actives were taken first. Their share in the collection is about 2.5%.

SMILES	HTRA1 inh	TCR CD3 inh	mABHD4 FP	PRMT1 FP inh	SIAE inh	ABHD4 confirm
COc1ccc(C(=O)CSc2nnc(-c3ccccc3)n2-c2ccc(Cl)cc2)cc1	.	.	-2	2	2	.
Cc1ccc(C(=O)COC(=O)CNC(=O)COc2ccccc2C)cc1C	-11	6	-4	1	8	.
COc1ccc2c(c1)Sc1ccc(Cl)cc1N2	.	.	34*	12	2	34*
N#Cc1c(N)nc2c3c(sc(=N)c2c1N)NC(=O)CC3c1ccccc1 (centres undefined)	26	17	31*	8	-2	-77
CCOC(=O)[C@]12CCCC=C1N(CCCOC)C(=O)[C@@H]2CC(=O)N1CCSCC1	.	.	-1	-5	-5	.
O=C(O)c1cc(N/N=C2/CC(c3ccccc3)Oc3ccccc32)ccc1Cl (centres undefined)	4	0	32*	6	7	72*
Cc1nc2cc(C(=O)O)ccc2n1-c1ccccc1	1	1	2	1	-3	.
COc1ccc(NC(=O)c2cccc3ccccc23)cc1OC	2	-4	-5	4	1	.
COc1ccc(CNC2CCC23CCC(c2ccccc2)CC3)cc1OC (centres undefined)	.	.	9	1	8	.
C/C(=N/NC(=O)c1ccoc1C)c1cccs1	.	.	2	-7	3	.
O=C(N/N=C1\C/C(=N\NC(=O)c2ccncc2)c2ccccc21)c1ccncc1	29	-5	39*	6	7	29
CN(C(=S)Nc1ccc(SC(F)F)cc1)c1ccc(O)cc1	31	4	45*	30*	17	-4
Cc1ccc2nc(SCC(=O)Nc3ccc4[nH]c(=O)[nH]c4c3)[nH]c2c1	2	-4	11	4	2	.
COc1ccc(CNS(=O)(=O)c2ccccc2Br)c(OC)c1	.	-1	-1	-2	-5	.
O=C(c1ccc(Cl)c(S(=O)(=O)N2CCc3ccccc32)c1)N1CCN(c2ccccc2O)CC1	-24	-5	3	1	2	.
CCC[C@H]1[C@@H](OC(=O)NCc2ccc(C)o2)CC[C@@]23CCCN2C(=O)CCC[C@@H]13	.	.	3	13	-1	.
Cc1ccccc1-c1nnc2n1N=C(c1ccc(O)c(O)c1)CS2	.	.	32*	14	14	21
CCCCNC(=O)C[C@@H]1C(=O)N(CCc2ccc(Cl)cc2)C2=CCCCC[C@]21C(=O)OC	.	.	-5	-7	-6	.
CCOC(=O)c1c(C)oc2ccc(OC(=O)N3CCOCC3)cc12	-2	6	40*	-2	2	40*
Nc1ccc2nc(-c3ccccc3)[nH]c2c1	2	1	32*	2	8	6
Cc1csc(=O)n1CCC(=O)OCC(=O)Nc1cc([N+](=O)[O-])ccc1Cl	-8	3	56*	4	0	-9
CC(C)(c1ccccc1)c1ccc(OCC(O)CNC2CCN(Cc3ccccc3)CC2)cc1 (centres undefined)	-14	2	32*	-2	-1	36*
Cn1ccnc1CN1CCC[C@]2(CC[C@H](CCC#N)O2)C1	.	.	0	-4	-4	.
CN1CCN(NC(=O)CN2C(=O)/C(=C/c3ccccc3Cl)SC2=S)CC1	-18	-27	-7	16	-12	.
COc1ccc(CNC(=O)c2sc3nc(C)c(Cl)c(C)c3c2N)cc1	.	.	4	9	-4	.
SMILES	HTRA1 inh	TCR CD3 inh	mABHD4 FP	PRMT1 FP inh	SIAE inh	ABHD4 confirm
C=CCN1[C@H](C#N)[C@@H](c2ccc(C#Cc3ccccc3OC)cc2)[C@H]1CO	.	.	9	2	13	.
COc1cc(/C=N/Nc2cccc3cccnc23)cc(OC)c1O	15	5	32*	8	-2	33*
O=C1C2CC=CCC2C(=O)N1c1ccc(NCCc2ccccc2)c([N+](=O)[O-])c1 (centres undefined)	-11	3	2	-1	0	.
NC(=S)n1[nH]c(-c2ccc([N+](=O)[O-])cc2)c(N=Nc2cccc([N+](=O)[O-])c2)c1=O	7	-5	30*	7	-3	54*
CC(C)(O)C#Cc1ccc(CN2CCN(Cc3ccsc3)C(CCO)C2)s1 (centres undefined)	5	7	93*	-1	2	-3
Cc1ccc(N=Nc2cc(C)ccc2O)c(C)c1	2	5	-3	-1	4	.
O=S1(=O)CC2c3ccccc3CN2CN1C1CCCC1 (centres undefined)	.	.	-42	1	-1	.
CCCCCCSc1cc(-c2nc3cc(C)ccn3c2NCCCC)ccc1OC	-4	2	37*!	0	12	57*
Cc1ccc(/C=C2\SC(=S)N(CC3CCCO3)C2=O)o1 (centres undefined)	8	-7	30*	23*	5	-16
CCCCC1CC(CSc2ncn[nH]2)OC1=O (centres undefined)	2	1	79*	1	5	-13
O=C(O)c1cc(NN=C2c3ccccc3-c3ccccc32)ccc1Cl	-17	7	39*	6	2	45*
c1ccc2c(-c3ccc(OCCN4CCCCC4)cc3)c(-c3ccsc3)sc2c1	-12	-2	40*	-2	2	26
CC(=NNc1nc2ccccc2s1)c1ncccn1	16	-5	35*	4	-7	27
CC[C@@H](C)[C@H](CNC)NC[C@@H](Cc1cccc2ccccc12)NCCc1cccc(C(F)(F)F)c1	-7	0	49*	-2	0	51*
Cc1cccn2c(CNCCSc3nccn3C)c(C(=O)N3CCCCC3)nc12	-1	8	35*	1	-8	-6
CC(C)(C)[C@H](NC(=O)c1cc(Cl)cc(Cl)c1)C(=O)N1CCC[C@H]1C(=O)N[C@H](C#N)CC(=O)O	.	.	3	3	4	.
Cc1nn(Cc2ccccc2)c2c1C(c1cccc(Cl)c1)C(C#N)=C(N)O2 (centres undefined)	14	0	54*	-3	13	41*
